In brackets after ≈: the same amount, converted by molar mass. Activity calls are given as the source filed them. No cut-off for these calls is given here.
What was measured:
[1] = system: Staphylococcus aureus; test: Bactericidal activity against methicillin-resistant Staphylococcus aureus ATCC 43300 preincubated 16 to 20 hrs followed by subculturing and measured after over night; type: functional
Summary of the method: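 MBC determined by the CLSI broth microdilution method against MRSA ATCC 43300, with ATCC 43300 also serving as the QC strain. Pleuromutilin and tiamulin were reference drugs.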

[2] = system: Staphylococcus aureus; test: Antibacterial activity against methicillin-resistant Staphylococcus aureus ATCC 43300 assessed as post antibacterial effect at 4 time of MIC concentration preincubated for 2 hrs followed by compound washout further incubated with fresh medium and measured for 6 hrs; type: functional
[3] = Ratio of MBC for bactericidal activity against methicillin-resistant Staphylococcus aureus ATCC 43300 to MIC for antibacterial activity against methicillin-resistant Staphylococcus aureus ATCC 4330; type: functional
[4] = system: Staphylococcus aureus; test: Antibacterial activity against Staphylococcus aureus ATCC 29213 after 24 hrs by CLSI based broth micro dilution method; type: functional
Summary of the method: (§1)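 Broth microdilution run per CLSI. MRSA ATCC 43300 served as the QC strain, with the CLSI QC range as reference. S. aureus AD3 and 144 are clinical isolates from Guangdong Province. Pleuromutilin and tiamulin were run as reference drugs.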

[5] = system: Staphylococcus aureus; test: Antibacterial activity against methicillin-resistant Staphylococcus aureus ATCC 43300 assessed as post antibacterial effect at 2 time of MIC concentration preincubated for 2 hrs followed by compound washout further incubated with fresh medium and measured for 6 hrs; type: functional
[6] = system: Staphylococcus aureus; test: Bactericidal activity against methicillin-resistant Staphylococcus aureus ATCC 43300 assessed as reduction in bacterial growth at MIC concentration preincubated up to 24 hrs followed by subculturing and measured after 20 hrs by time-kill assay; type: functional, organism-based; conditions: time hrs <=44
[7] = system: Staphylococcus aureus; test: Bactericidal activity against Staphylococcus aureus 144 preincubated 16 to 20 hrs followed by subculturing and measured after over night; type: functional
Summary of the method: (§2)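 MBC by CLSI broth microdilution on the same strain panel: S. aureus ATCC 43300, ATCC 29213, clinical isolates AD3 and 144, E. coli ATCC 25922; ATCC 43300 served as QC strain.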

[8] = system: Escherichia coli; test: Bactericidal activity against Escherichia coli ATCC 25922 preincubated 16 to 20 hrs followed by subculturing and measured after over night; type: functional; summary of the method: as §2
[9] = system: Escherichia coli; test: Antibacterial activity against Escherichia coli ATCC 25922 after 24 hrs by CLSI based broth micro dilution method; type: functional
Summary of the method: (§3)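 CLSI broth microdilution MIC against S. aureus ATCC 43300 (MRSA), ATCC 29213, clinical isolates AD3 and 144 (Guangdong Province), and E. coli ATCC 25922; ATCC 43300 served as QC strain, with the CLSI quality control range as reference.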

[10] = system: Staphylococcus aureus; test: Antibacterial activity against methicillin-resistant Staphylococcus aureus ATCC 43300 after 24 hrs by CLSI based broth micro dilution method; type: functional; summary of the method: as §1
[11] = system: Staphylococcus aureus; test: Bactericidal activity against Staphylococcus aureus AD3 preincubated 16 to 20 hrs followed by subculturing and measured after over night; type: functional; summary of the method: as §2
[12] = system: Staphylococcus aureus; test: Bactericidal activity against Staphylococcus aureus ATCC 29213 preincubated 16 to 20 hrs followed by subculturing and measured after over night; type: functional; summary of the method: as §2
[13] = system: Staphylococcus aureus; test: Antibacterial activity against Staphylococcus aureus AD3 after 24 hrs by CLSI based broth micro dilution method; type: functional; summary of the method: as §3
[14] = system: Staphylococcus aureus; test: Bactericidal activity against methicillin-resistant Staphylococcus aureus ATCC 43300 assessed as reduction in bacterial growth at > 4 time of MIC concentration preincubated up to 24 hrs followed by subculturing and measured after 20 hrs by time-kill assay; type: functional; design: scale not given: the % may be the effect or the level left; conditions: time hrs <=44
[15] = system: Staphylococcus aureus; test: Antibacterial activity against Staphylococcus aureus 144 after 24 hrs by CLSI based broth micro dilution method; type: functional; summary of the method: as §1
[16] = Inhibition of CYP450 (unknown origin); type: ADME, Homo sapiens
[17] = system: Staphylococcus aureus; test: Antibacterial activity against methicillin-resistant Staphylococcus aureus ATCC 43300 infected in ICR/Swiss mouse model of neutropenic thigh infection assessed as reduction in bacterial load at 20 mg/kg, iv and measured after 24 hrs; type: functional
Summary of the method: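 Mice made neutropenic by intraperitoneal cyclophosphamide; the negative control group received 0.9% saline intraperitoneally. Thigh muscle was inoculated with about 10^7 CFU/mL MRSA. Dose 20 mg/kg, with tiamulin as comparator and an untreated control. Read-out was thigh bacterial load (log10 CFU/g), n = 6/group.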

[18] = system: Staphylococcus aureus; test: Antibacterial activity against methicillin-resistant Staphylococcus aureus ATCC 43300 infected in ICR/Swiss mouse systemic infection model assessed as survival rate at 30 mg/kg, ip after 7 days relative to control; type: functional; conditions: ATCC 43300, ip, 168 h, time 7 day
Summary of the method: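 MRSA systemic infection model in mice. Dose 30 mg/kg with tiamulin as comparator and an untreated infected control. Survival was recorded after 7 days of administration.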

[19] = system: Staphylococcus aureus; test: Bactericidal activity against methicillin-resistant Staphylococcus aureus ATCC 43300 assessed as reduction in bacterial growth at > 8 time of MIC concentration preincubated up to 24 hrs followed by subculturing and measured after 20 hrs by time-kill assay; type: functional, organism-based; conditions: time hrs <=44
[20] = target: Cytochrome P450 3A4 (Homo sapiens, UniProt P08684); test: Inhibition of CYP3A4 in human liver microsomes using testosterone as substrate preincubated for 5 mins followed by NADPH addition and measured after 5 mins by LC-MS/MS analysis; type: ADME
[21] = system: RAW264.7; test: Cytotoxicity against mouse RAW264.7 cells assessed as reduction in cell viability at 8 ug/ml after 16 hrs by MTT assay; type: cell-based; conditions: raw264.7, 16 h, dose 8 µg/ml
Summary of the method: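 RAW 264.7 macrophage viability read by MTT assay after exposure at 8 μg/mL.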

Sequence of Cytochrome P450 3A4 (P08684 whole entry): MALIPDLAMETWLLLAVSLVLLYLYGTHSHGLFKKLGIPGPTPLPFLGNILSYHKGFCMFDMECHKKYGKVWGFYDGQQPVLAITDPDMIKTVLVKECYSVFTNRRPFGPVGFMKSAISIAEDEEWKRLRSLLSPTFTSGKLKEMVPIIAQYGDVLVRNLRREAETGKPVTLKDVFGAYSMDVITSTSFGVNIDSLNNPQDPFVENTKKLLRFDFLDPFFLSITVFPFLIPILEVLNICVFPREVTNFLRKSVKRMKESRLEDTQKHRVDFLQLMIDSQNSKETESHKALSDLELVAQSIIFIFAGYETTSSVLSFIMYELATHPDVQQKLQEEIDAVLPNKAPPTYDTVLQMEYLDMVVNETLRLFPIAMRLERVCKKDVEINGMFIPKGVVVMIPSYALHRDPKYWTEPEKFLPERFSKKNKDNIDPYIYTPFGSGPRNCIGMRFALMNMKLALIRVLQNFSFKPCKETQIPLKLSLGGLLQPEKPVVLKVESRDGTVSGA

| SMILES | MBC [1] [µg/mL] | Ratio [3] | MIC [4] [µg/mL] | MBC [7] [µg/mL] | MBC [8] [µg/mL] | MIC [9] [µg/mL] | MIC [10] [µg/mL] | MBC [11] [µg/mL] | MBC [12] [µg/mL] | MIC [13] [µg/mL] | MIC [15] [µg/mL] | also measured |
| --- | --- | --- | --- | --- | --- | --- | --- | --- | --- | --- | --- | --- |
| C=C[C@]1(C)C[C@@H](OC(=O)CSc2ccccc2NC(=O)Cn2cc(CN(CC)CC)nn2)[C@]2(C)[C@H](C)CC[C@]3(CCC(=O)[C@H]32)[C@@H](C)[C@@H]1O | 0.5 (≈ 0.735 µM) | 1 | 0.25 (≈ 0.368 µM) | 0.5 (≈ 0.735 µM) | > 32 | > 32 | 0.25 (≈ 0.368 µM) | 1 (≈ 1.47 µM) | 0.25 (≈ 0.368 µM) | 0.5 (≈ 0.735 µM) | 0.5 (≈ 0.735 µM) | PAE [2]: 1.84 h; PAE [5]: 1.81 h; Activity [6]: Active; Activity [14]: 99.9% |
| CC[C@]1(C)C[C@@H](OC(=O)CSc2nnc(N)[nH]2)[C@]2(C)[C@H](C)CC[C@]3(CCC(=O)[C@H]32)[C@@H](C)[C@@H]1O [AZAMULIN] | – | – | – | – | – | – | – | – | – | – | – | IC50 [16]: 0.12 µM |
| C=C[C@]1(C)C[C@@H](OC(=O)CSCCN(CC)CC)[C@]2(C)[C@H](C)CC[C@]3(CCC(=O)[C@H]32)[C@@H](C)[C@@H]1O [TIAMULIN] | 1 (≈ 2.03 µM) | – | 0.5 (≈ 1.01 µM) | 2 (≈ 4.05 µM) | – | – | 0.5 (≈ 1.01 µM) | 2 (≈ 4.05 µM) | 1 (≈ 2.03 µM) | 1 (≈ 2.03 µM) | 1 (≈ 2.03 µM) | PAE [2]: 2.04 h; PAE [5]: 1.65 h; Activity [17]: 0.77 log10CFU/g; survival at 30 mg/kg [18]: 20% |
| C=C[C@]1(C)C[C@@H](OC(=O)CSc2ccccc2NC(=O)Cn2cc(CN3CCN(c4cccc([N+](=O)[O-])c4)CC3)nn2)[C@]2(C)[C@H](C)CC[C@]3(CCC(=O)[C@H]32)[C@@H](C)[C@@H]1O | 0.25 (≈ 0.307 µM) | 1 | 0.25 (≈ 0.307 µM) | 0.5 (≈ 0.614 µM) | > 32 | > 32 | 0.125 (≈ 0.154 µM) | 0.5 (≈ 0.614 µM) | 0.25 (≈ 0.307 µM) | 0.25 (≈ 0.307 µM) | 0.25 (≈ 0.307 µM) | Activity [19]: Active |
| C=C[C@]1(C)C[C@@H](OC(=O)CSc2ccccc2NC(=O)Cn2cc(CN3CCN(c4ccc([N+](=O)[O-])cc4)CC3)nn2)[C@]2(C)[C@H](C)CC[C@]3(CCC(=O)[C@H]32)[C@@H](C)[C@@H]1O | 0.25 (≈ 0.307 µM) | 1 | 0.125 (≈ 0.154 µM) | 0.25 (≈ 0.307 µM) | > 32 | > 32 | 0.125 (≈ 0.154 µM) | 0.5 (≈ 0.614 µM) | 0.125 (≈ 0.154 µM) | 0.25 (≈ 0.307 µM) | 0.25 (≈ 0.307 µM) | Activity [19]: Active |
| C=C[C@]1(C)C[C@@H](OC(=O)CSc2ccccc2NC(=O)Cn2cc(CN3CCN(c4ccccc4O)CC3)nn2)[C@]2(C)[C@H](C)CC[C@]3(CCC(=O)[C@H]32)[C@@H](C)[C@@H]1O | 1 (≈ 1.27 µM) | 1 | 1 (≈ 1.27 µM) | 2 (≈ 2.55 µM) | > 32 | > 32 | 0.5 (≈ 0.637 µM) | 2 (≈ 2.55 µM) | 1 (≈ 1.27 µM) | 1 (≈ 1.27 µM) | 1 (≈ 1.27 µM) | – |
| C=C[C@]1(C)C[C@@H](OC(=O)CSc2ccccc2NC(=O)Cn2cc(CN3CCN(C)CC3)nn2)[C@]2(C)[C@H](C)CC[C@]3(CCC(=O)[C@H]32)[C@@H](C)[C@@H]1O | 0.5 (≈ 0.707 µM) | 1 | 0.25 (≈ 0.354 µM) | 2 (≈ 2.83 µM) | > 32 | > 32 | 0.25 (≈ 0.354 µM) | 1 (≈ 1.41 µM) | 0.5 (≈ 0.707 µM) | 0.5 (≈ 0.707 µM) | 0.5 (≈ 0.707 µM) | – |
| C=C[C@]1(C)C[C@@H](OC(=O)CSc2ccccc2NC(=O)Cn2cc(CN3CCN(c4ccccc4C)CC3)nn2)[C@]2(C)[C@H](C)CC[C@]3(CCC(=O)[C@H]32)[C@@H](C)[C@@H]1O | 1 (≈ 1.28 µM) | 1 | 1 (≈ 1.28 µM) | 4 (≈ 5.11 µM) | > 32 | > 32 | 1 (≈ 1.28 µM) | 4 (≈ 5.11 µM) | 2 (≈ 2.55 µM) | 2 (≈ 2.55 µM) | 1 (≈ 1.28 µM) | – |
| C=C[C@]1(C)C[C@@H](OC(=O)CSc2ccccc2NC(=O)Cn2cc(CN(C)C)nn2)[C@]2(C)[C@H](C)CC[C@]3(CCC(=O)[C@H]32)[C@@H](C)[C@@H]1O | 0.5 (≈ 0.767 µM) | 1 | 0.25 (≈ 0.384 µM) | 0.5 (≈ 0.767 µM) | > 32 | > 32 | 0.25 (≈ 0.384 µM) | 0.5 (≈ 0.767 µM) | 0.25 (≈ 0.384 µM) | 0.25 (≈ 0.384 µM) | 0.5 (≈ 0.767 µM) | PAE [2]: 2.74 h; PAE [5]: 2.03 h; Activity [6]: Active; IC50 [20]: 6.15 µM; Activity [17]: 1.71 log10CFU/g; Activity [21]: Non-Toxic; survival at 30 mg/kg [18]: 50%; Activity [14]: 99.9% |
| C=C[C@]1(C)C[C@@H](OC(=O)CSc2ccccc2NC(=O)Cn2cc(CN3CCCC3)nn2)[C@]2(C)[C@H](C)CC[C@]3(CCC(=O)[C@H]32)[C@@H](C)[C@@H]1O | 0.5 (≈ 0.738 µM) | 1 | 0.25 (≈ 0.369 µM) | 0.5 (≈ 0.738 µM) | > 32 | > 32 | 0.25 (≈ 0.369 µM) | 0.5 (≈ 0.738 µM) | 4 (≈ 5.9 µM) | 0.25 (≈ 0.369 µM) | 0.25 (≈ 0.369 µM) | – |
| C=C[C@]1(C)C[C@@H](OC(=O)CSc2ccccc2NC(=O)Cn2cc(CN3CCN(c4ccccc4)CC3)nn2)[C@]2(C)[C@H](C)CC[C@]3(CCC(=O)[C@H]32)[C@@H](C)[C@@H]1O | 0.5 (≈ 0.65 µM) | 1 | 0.5 (≈ 0.65 µM) | 2 (≈ 2.6 µM) | > 32 | > 32 | 0.5 (≈ 0.65 µM) | 1 (≈ 1.3 µM) | 0.5 (≈ 0.65 µM) | 0.5 (≈ 0.65 µM) | 1 (≈ 1.3 µM) | – |

— ChEMBL document CHEMBL4765405, “Design, synthesis and biological activities of novel pleuromutilin derivatives with a substituted triazole moiety as potent antibacterial agents” (Eur J Med Chem, 2020)
